Assay results reported in ChEMBL document CHEMBL3352009, “Glucopyranosylidene-spiro-iminothiazolidinone, a new bicyclic ring system: synthesis, derivatization, and evaluation for inhibition of glycogen phosphorylase by enzyme kinetic and crystallographic methods” (Bioorg Med Chem, 2014).
The source made the active and inactive calls. The calls are words filed in the database; no cut-off is given here.

What follows are compounds tested against T1, Glycogen phosphorylase, muscle form (Oryctolagus cuniculus, UniProt P00489) (assay: Inhibition of rabbit muscle glycogen phosphorylase b at pH 6.8 assessed as inorganic phosphate release).
T1 sequence (P00489 whole entry): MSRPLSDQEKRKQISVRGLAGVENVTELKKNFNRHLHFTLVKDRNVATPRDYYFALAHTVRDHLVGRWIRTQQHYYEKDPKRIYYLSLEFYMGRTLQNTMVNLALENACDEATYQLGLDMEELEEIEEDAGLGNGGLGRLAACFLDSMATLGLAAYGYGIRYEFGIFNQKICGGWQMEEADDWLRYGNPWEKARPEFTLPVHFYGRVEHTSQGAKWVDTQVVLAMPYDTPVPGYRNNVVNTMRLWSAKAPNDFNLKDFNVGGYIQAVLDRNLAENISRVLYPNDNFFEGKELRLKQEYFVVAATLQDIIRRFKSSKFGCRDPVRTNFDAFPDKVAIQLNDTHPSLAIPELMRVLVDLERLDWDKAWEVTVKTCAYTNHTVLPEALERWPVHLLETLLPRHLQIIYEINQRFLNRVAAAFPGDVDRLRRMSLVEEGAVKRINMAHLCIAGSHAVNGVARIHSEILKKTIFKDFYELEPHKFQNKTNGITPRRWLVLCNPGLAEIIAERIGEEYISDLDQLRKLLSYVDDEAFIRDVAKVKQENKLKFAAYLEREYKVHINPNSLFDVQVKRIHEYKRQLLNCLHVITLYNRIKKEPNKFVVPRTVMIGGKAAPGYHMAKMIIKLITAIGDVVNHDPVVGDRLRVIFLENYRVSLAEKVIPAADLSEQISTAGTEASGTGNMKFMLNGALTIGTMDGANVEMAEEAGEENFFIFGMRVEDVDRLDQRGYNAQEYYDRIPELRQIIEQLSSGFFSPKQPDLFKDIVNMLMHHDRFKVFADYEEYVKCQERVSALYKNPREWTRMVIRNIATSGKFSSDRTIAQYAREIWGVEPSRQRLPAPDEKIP
How it was run: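 Rabbit muscle glycogen phosphorylase b; activity followed by inorganic phosphate release at pH 6.8. Inhibition constants reported as Ki, with part of the values derived from IC50 via the Cheng-Prusoff relation Ki = IC50/(1 + [S]/Km).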

Point of comparison: O=C1N/C(=N/S(=O)(=O)c2cccc3ccccc23)S[C@@]12O[C@H](CO)[C@@H](O)[C@H](O)[C@H]2O, Ki 29 µM. Against it:
- O=C1N/C(=N/S(=O)(=O)c2ccccc2)S[C@@]12O[C@H](CO)[C@@H](O)[C@H](O)[C@H]2O — 4.9-fold higher, 143 µM
- O=C1N/C(=N/S(=O)(=O)c2ccc3ccccc3c2)S[C@@]12O[C@H](CO)[C@@H](O)[C@H](O)[C@H]2O — 5.3-fold higher, 153 µM
- O=C(/N=C1/NC(=O)[C@]2(O[C@H](CO)[C@@H](O)[C@H](O)[C@H]2O)S1)c1cccc2ccccc12 — 1.9-fold lower, 15 µM
- O=C(/N=C1/NC(=O)[C@]2(O[C@H](CO)[C@@H](O)[C@H](O)[C@H]2O)S1)c1ccccc1 — 3.2-fold lower, 9 µM
- N=C1NC(=O)[C@]2(O[C@H](CO)[C@@H](O)[C@H](O)[C@H]2O)S1 — within 1.5-fold, 24 µM
- Cc1ccc(C(=O)/N=C2/NC(=O)[C@]3(O[C@H](CO)[C@@H](O)[C@H](O)[C@H]3O)S2)cc1 — within 1.5-fold, 35 µM
- CC(C)(C)C(=O)/N=C1/NC(=O)[C@]2(O[C@H](CO)[C@@H](O)[C@H](O)[C@H]2O)S1 — 4.7-fold higher, 137 µM
- Cc1ccc(S(=O)(=O)/N=C2/NC(=O)[C@]3(O[C@H](CO)[C@@H](O)[C@H](O)[C@H]3O)S2)cc1 — 2.2-fold higher, 63 µM
- O=C(/N=C1/NC(=O)[C@]2(O[C@H](CO)[C@@H](O)[C@H](O)[C@H]2O)S1)c1ccc2ccccc2c1 — 2.9-fold lower, 10 µM

The compounds below were run against T2, Glycogen phosphorylase, muscle form (Oryctolagus cuniculus) (UniProt P00489) (assay: Inhibition of rabbit muscle glycogen phosphorylase b at pH 6.8 assessed as inorganic phosphate release at 1 mM).
T2 sequence (whole entry): T1 sequence (P00489 whole entry)

O=C1N2CCN=C2S[C@@]12O[C@H](CO)[C@@H](O)[C@H](O)[C@H]2O gave an inhibition of 48%.

In the case of O=C1N2CCCN=C2S[C@@]12O[C@H](CO)[C@@H](O)[C@H](O)[C@H]2O, the inhibition is reported as “inactive”.
